Converted amounts (≈) assume the structure as drawn.
Legend:
Staphylococcus aureus = test: Antibacterial activity against Staphylococcus aureus CIP54.146 after 18 hrs by broth microdilution method; format: functional; conditions: CIP54.146, 18 h
Method in brief: (§1)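 CLSI broth microdilution with serial 2-fold dilutions from 0.06 to 64 μg/mL. Cation-adjusted Mueller–Hinton broth, inoculum 5 × 10^5 CFU/mL, incubated at 35 °C for 18 h. MIC taken as the lowest concentration with no visible growth.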

Streptococcus pneumoniae = test: Antibacterial activity against Streptococcus pneumoniae D39 after 18 hrs by broth microdilution method; format: functional; conditions: D39, 18 h
Method in brief: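 CLSI broth microdilution with 2-fold dilutions from 0.06 to 64 μg/mL. Cation-adjusted Mueller–Hinton broth with 2.5% lysed horse blood, inoculum 5 × 10^5 CFU/mL, grown at 35 °C for 18 h in 5% CO2. MIC is the lowest concentration showing no visible growth.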

Enterococcus faecalis = test: Antibacterial activity against Enterococcus faecalis ATCC 29212 after 18 hrs by broth microdilution method; format: functional; conditions: ATCC 29212, 18 h; method in brief: as §1
Escherichia coli = test: Antibacterial activity against Escherichia coli C7 after 18 hrs by broth microdilution method; format: functional; conditions: C7, 18 h
[1] = target: T1, Enoyl-[acyl-carrier-protein] reductase [NADH] FabI (Escherichia coli K-12, UniProt P0AEK4); test: Inhibition of Escherichia coli FabI using crotonoyl-CoA as substrate preincubated for 90 mins
T1 sequence (P0AEK4 whole entry): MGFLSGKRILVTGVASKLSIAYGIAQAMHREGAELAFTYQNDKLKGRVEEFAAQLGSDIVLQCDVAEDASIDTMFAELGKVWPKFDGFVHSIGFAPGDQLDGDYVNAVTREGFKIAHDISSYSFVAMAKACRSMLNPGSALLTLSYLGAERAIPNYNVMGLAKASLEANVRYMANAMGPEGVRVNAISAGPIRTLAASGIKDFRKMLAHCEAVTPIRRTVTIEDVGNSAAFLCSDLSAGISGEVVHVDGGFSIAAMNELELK
Method in brief: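 Recombinant C-terminal 6-His-tagged E. coli FabI (40 nM) in 50 mM Hepes pH 7.5, 100 μM DTT, 0.006% Triton X-100. Enzyme preincubated with 20 μM NADH, 10 μM NAD+ and inhibitor in DMSO for 90 min at room temperature. Reaction started with 50 μM crotonoyl-CoA. 6–10 concentrations; IC50 by Langmuir fit.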

[2] = target: T2, Enoyl-[acyl-carrier-protein] reductase [NADPH] FabI (Staphylococcus aureus, UniProt Q6GI75); test: Inhibition of Staphylococcus aureus recombinant FabI using trans-2-octenoyl N-acetylcysteamine thioester as substrate preincubated for 60 mins
T2 sequence (Q6GI75 whole entry): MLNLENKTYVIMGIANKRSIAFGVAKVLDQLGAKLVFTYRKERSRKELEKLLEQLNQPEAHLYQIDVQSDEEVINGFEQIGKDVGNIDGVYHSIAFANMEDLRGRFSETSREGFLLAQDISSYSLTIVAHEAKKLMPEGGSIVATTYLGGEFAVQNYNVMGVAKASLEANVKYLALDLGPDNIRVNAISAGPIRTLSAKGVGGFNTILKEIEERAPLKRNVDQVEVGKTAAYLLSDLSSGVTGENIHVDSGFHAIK
Method in brief: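 Recombinant S. aureus FabI (2 nM) in 50 mM ADA pH 6.5, 1 mM DTT, 0.006% Triton X-100, 50 mM NaCl. Preincubated 60 min at room temperature with 40 μM NADPH, 10 μM NADP+ and inhibitor in DMSO. Reaction started with 100 μM t-o-NAC. Inhibition versus untreated samples; IC50 by Langmuir fit.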

[3] = Cytotoxicity against human HepG2 cells; format: cell-based; conditions: read-out: ED50 (the source's name)

Compound	MIC (Staphylococcus aureus) [µg/mL]	MIC (Streptococcus pneumoniae) [µg/mL]	MIC (Enterococcus faecalis) [µg/mL]	MIC (Escherichia coli) [µg/mL]	IC50 [1] [nM]	IC50 [2] [nM]	CC50 [3] [µg/mL]
Oc1cc(CC(F)(F)F)ccc1Oc1cccc(F)n1	0.25 (≈ 0.87 µM)	> 64	> 32	4 (≈ 13.9 µM)			
Oc1cc(Cn2cncn2)ccc1Oc1cccc(F)n1	4 (≈ 14 µM)	> 32	> 32	16 (≈ 55.9 µM)	5200		
CCc1cc(OC)c(Oc2ccc(C(N)=O)cc2F)cc1F	> 32	> 32	> 32	> 32		21000	> 32
CCc1ccc(Oc2ccc(NCCCO)cc2F)c(O)c1	0.25 (≈ 0.819 µM)	> 32	> 32	16 (≈ 52.4 µM)	1000		
CCc1ccc(Oc2ccccc2N)c(O)c1	0.25 (≈ 1.09 µM)	> 32	> 32	4 (≈ 17.4 µM)	160		
Oc1cc(C(O)C(F)(F)F)ccc1Oc1cccc(F)n1 (stereo not given)	1 (≈ 3.3 µM)	> 32	> 32	16 (≈ 52.8 µM)	3400		
CCc1ccc(Oc2ccc(S(C)(=O)=O)cc2F)c(O)c1	0.25 (≈ 0.806 µM)	> 32	> 32	1 (≈ 3.22 µM)	140		
Oc1cc(Cl)ccc1Oc1cccc(F)n1	0.25 (≈ 1.04 µM)	64 (≈ 267 µM)	> 32	0.25 (≈ 1.04 µM)	550		
CCc1ccc(Oc2ccc(/C(C)=N/OC)cc2F)c(O)c1	1 (≈ 3.3 µM)	16 (≈ 52.7 µM)	> 32	> 32	14000		
CCc1ccc(Oc2ccc(N3CC(CNC(C)=O)OC3=O)cc2F)c(O)c1 (stereo not given)	4 (≈ 10.3 µM)	> 32	> 32	> 32	6100		
CCc1ccc(Oc2ccc(C(=O)CCCO)cc2)c(O)c1	0.062 (≈ 0.206 µM)	16 (≈ 53.3 µM)	> 32	4 (≈ 13.3 µM)		48	16 (≈ 53.3 µM)
Oc1cc(Br)ccc1Oc1cccc(F)n1	0.25 (≈ 0.88 µM)	64 (≈ 225 µM)	> 32	1 (≈ 3.52 µM)	120		
CCCc1ccc(Oc2cccc(OC)c2)c(O)c1	1 (≈ 3.87 µM)	> 32	> 32	16 (≈ 61.9 µM)	3100		
Oc1cc(C(F)=C(F)F)ccc1Oc1cccc(F)n1	1 (≈ 3.51 µM)	> 32	> 32	16 (≈ 56.1 µM)			
CCCc1ccc(Oc2ccc(OC)cc2)c(O)c1	0.25 (≈ 0.968 µM)	> 32	> 32	4 (≈ 15.5 µM)	230		
CCc1ccc(Oc2ccc(S(C)(=O)=O)cc2)c(O)c1	0.25 (≈ 0.855 µM)	> 32	> 32	16 (≈ 54.7 µM)	810		
CCc1cc(O)c(Oc2cccnc2N)cc1F	0.5 (≈ 2.01 µM)	> 32	> 32	0.25 (≈ 1.01 µM)		56	
Oc1cc(Cn2ccnc2)ccc1Oc1cccc(F)n1	16 (≈ 56.1 µM)	> 32	> 32	> 32	56000		
CCCNc1ccc(Oc2ccc(CC)cc2O)c(F)c1	0.25 (≈ 0.864 µM)	16 (≈ 55.3 µM)	> 32	16 (≈ 55.3 µM)	850		
CCc1ccc(Oc2ccc(S(=O)(=O)CCC3OCCO3)cc2)c(O)c1	0.25 (≈ 0.661 µM)	> 32	> 32	16 (≈ 42.3 µM)	380		
CCc1ccc(Oc2cc(C)ccc2N)c(O)c1	1 (≈ 4.11 µM)	16 (≈ 65.8 µM)	> 32	16 (≈ 65.8 µM)	42000		
CCc1cc(O)c(Oc2ccc[nH]c2=O)cc1F	> 32	> 32	> 32	> 32		> 100000	
CCc1ccc(Oc2ccc(NS(=O)(=O)C3CC3)cc2F)c(O)c1	1 (≈ 2.85 µM)	> 32	> 32	16 (≈ 45.5 µM)	2300		
